Only some compounds are listed: those with a hit (about 2% of all), similar ones and a draw of the others.
Dynein transport = inhibitors of GR-EGFP nuclear translocation, primary screen, dynein cargo transport inhibitor project, imaging, high-content, 3617.4 mouse cells; test concentration mostly 20 µM; stimulated with dexamethasone, 1 µM; active compounds read low; z-score, hits read low; 0.47% of 220,000 active;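 active = plate z-score of nuclear minus cytoplasmic receptor signal below a set negative limit, without overly bright fluorescence or cell loss, cut at about -3.5 in these data, passing the limit was not always enough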;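 also: z-score of nuclear minus cytoplasmic ring GR-EGFP intensity difference per well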
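medium = tetracycline-free induction medium containing charcoal-stripped FBS | also added = 1.0 µM final dexamethasone stimulus | schedule = 48 h induction, 1 h compound, 30 min dex at 37 °C | technique = fixed, Hoechst-stained cells imaged at 10x for EGFP | measure = GR-EGFP nuclear translocation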
Autophagy mod = autophagy modulators in MEF cells, primary screen, imaging, high-content, MEF GFP-LC3 | MEF GFP-LC3 puncta imaging; test concentration mostly 10 µM | AID 463193, 2010 | 0.98% of 190,000 active | calls only at 10 µM (by protocol);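 active = percentage of spot-positive cells more than 3 SD above its plate mean, without a fluorescence outlier flag or 80% toxicity; inconclusive = no clear call, values can overlap the other calls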
INS promoter inh = inhibitors of insulin promoter-driven GFP, primary screen, imaging, TRM-6 cells, eGFP reporter, cell count. reporter expression induced with tamoxifen. inhibition, % at 2 µM. 0.9% of 130,000 active. AID 1273, 2008;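 active = inhibition above the mean plus 3 SD, with well images judged a real hit on visual review, cut at about 60% in these data, passing the limit was not always enough; inconclusive = inhibition over the cutoff but images rejected on review; inactive = inhibition not above the cutoff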
Ins promoter up = insulin promoter activators in MIN6 cells, imaging, high-content screening, mouse beta cells; MIN6 insulin promoter-GFP reporter; active compounds read high; z-score at 5 µM; 0.3% of 190,000 active; AID 1625, 2009;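 active = z-score above 3 at 5 µM with at least 500 cells counted in the well; inconclusive = wells under 500 cells, flagged as cytotoxic or low count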
Dynein confirm = dynein cargo transport inhibitors, GR-EGFP translocation, confirmation, imaging, high-content imaging, GR-EGFP cells. shares compounds with Dynein transport. 3617.4 GR-EGFP nuclear translocation imaging, dexamethasone-induced. calls only at 20 µM. 69% of 1,000 active;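 active = inhibition of receptor movement into the nucleus at or above a set limit in both runs, with normal cell brightness and cell count; inconclusive = limit reached in only one run, brightness and count normal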;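 also: dexamethasone at 1 µM final in well for 30 min; nuclear minus cytoplasmic GR-EGFP mean intensity difference in channel 2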
Of the large screens only hits and unclear results are named; the others gave an inactive call (follow-up assays come after a bar, where shown).

O=[N+]([O-])c1ccc(S(=O)(=O)CC(CN2CCCCC2)N2CCCCC2)cc1 (stereo not drawn)	none (no result: INS promoter inh) | Dynein confirm active
CCCN(CCC)S(=O)(=O)c1ccc(Cl)c([N+](=O)[O-])c1	Dynein transport -3.53 (no result: INS promoter inh) | Dynein confirm inconclusive
COc1ccc(NC(=O)c2ccc3c(=O)n(Cc4ccco4)c(=S)[nH]c3c2)c(OC)c1	none
Cc1ccc(-c2nc(NC(=O)c3nn(C)cc3[N+](=O)[O-])sc2C)cc1C	none
Cc1cccc(C)c1-n1c(C)nn(Cc2ccc([N+](=O)[O-])cc2)c1=O	none
Cc1ccc(SCc2nc3ncccn3c2Br)cc1	none (no result: Autophagy mod, INS promoter inh)
Cc1ccc(-c2nc(NC(=O)c3nn(C)cc3[N+](=O)[O-])sc2C)cc1	Dynein transport -3.84, Autophagy mod active | Dynein confirm active
CCC(=O)Nc1ccc(C(=O)Cn2ncc(Cl)c(Cl)c2=O)cc1	Dynein transport -4.43 (no result: Autophagy mod, INS promoter inh) | Dynein confirm active
c1ccc(-n2cnc3cc(NCc4ccco4)ccc32)cc1	none (no result: INS promoter inh)
COc1ccc(C(=O)c2sc3nc(C)cc(-c4cccs4)c3c2N)cc1	Autophagy mod active | Dynein confirm inconclusive
O=C(/C=C\c1ccccc1OC(=O)c1ccccc1F)c1cc2ccccc2o1	Dynein transport -4.69 (no result: INS promoter inh) | Dynein confirm active
O=C(NC1CCCC1)c1ccccc1OCc1ccccc1	none
Cc1ccc(C)c2nc3sc(C(=O)N4CCCc5ccccc54)c(N)c3cc12	Autophagy mod active (no result: Ins promoter up) | Dynein confirm inactive
Cc1ccc(N2CCC(N3CCN(C4CCCCC4)C(CCO)C3)CC2)cc1 (stereo not drawn)	none (no result: INS promoter inh)
COc1ccc(C(=O)c2sc3nc(C)cc(-c4cccs4)c3c2N)cc1OC	Autophagy mod active | Dynein confirm inactive
CCc1ccccc1NC(=O)CN(C)C(=O)Cn1ncc(Cl)c(Cl)c1=O	Dynein transport -3.71, Ins promoter up inconclusive | Dynein confirm active
Cc1ccc(CNC(=O)c2cc3c(s2)CN(Cc2ccccc2)C3)cc1	none (no result: Ins promoter up)
O=C1ON=C(c2ccccc2)/C1=C\c1ccco1	Dynein transport -4.44 (no result: Autophagy mod, INS promoter inh) | Dynein confirm active
O=C(COC(=O)C1CSC2(c3ccc(F)cc3)CCC(=O)N12)NC(=O)NC1CCCC1 (stereo not drawn)	none
Cc1ccc(/C=C2/C(=O)ON=C2c2ccccc2)o1	Dynein transport -5.97 (no result: Autophagy mod, INS promoter inh) | Dynein confirm active
COc1ccccc1/C=C/C(=O)/C=C/c1ccccc1O	Dynein transport -4.21, Ins promoter up inconclusive (no result: Autophagy mod, INS promoter inh) | Dynein confirm active
COc1ccc(C2(C#N)CCC(=O)N2c2ccccc2)cc1 (stereo not drawn)	none (no result: Autophagy mod, INS promoter inh)
CCN(CC)S(=O)(=O)c1cc(NC(=O)Cn2ncc(Cl)c(Cl)c2=O)ccc1C	Dynein transport -4.52, Ins promoter up inconclusive (no result: Autophagy mod, INS promoter inh) | Dynein confirm active
O=[N+]([O-])c1ccc(S(=O)(=O)CC(CN2CCOCC2)N2CCOCC2)cc1 (stereo not drawn)	none
CN(C)c1ccc(N=C/C=C2\N(C)c3ccccc3C2(C)C)cc1	none (no result: Ins promoter up)
Cc1cc(-c2cccs2)c2c(N)c(C(=O)c3ccc4c(c3)OCO4)sc2n1	Autophagy mod active, Ins promoter up 4.7 (no result: INS promoter inh) | Dynein confirm inconclusive
COc1cc(/C=N\NC(=O)CN2CCOCC2)ccc1OCC(=O)Nc1ccc(C)c(C)c1	none (no result: Ins promoter up)
Cc1ncoc1C(=O)N1CCCC(C(=O)c2ccc(-c3ccccc3)cc2)C1 (stereo not drawn)	none (no result: INS promoter inh)
Cc1ccc(-c2oc3ccccc3c(=O)c2OCC(=O)O)cc1	none (no result: INS promoter inh)
Nc1c(C(=O)NCCN2CCOCC2)c2nc3ccccc3nc2n1-c1ccccc1	none (no result: INS promoter inh, Ins promoter up)
Cc1ccc(NC(=O)CCl)cc1S(=O)(=O)N1CCCCCC1	Dynein transport -4.14, Autophagy mod active | Dynein confirm active
CC1(C)CC(=O)C2=C(C1)OC(N)=C(C#N)C2C#Cc1ccccc1 (stereo not drawn)	Dynein transport -5.37 | Dynein confirm active
N#Cc1ccc(-c2cccnc2)nc1SCC(=O)c1ccccc1	none (no result: Autophagy mod, INS promoter inh) | Dynein confirm inactive
CC[C@H](C)/C=C(C)/C=C/C(=O)Cc1cc(O)c(C)c(O)c1C=O	Dynein transport -3.84 (no result: Autophagy mod, INS promoter inh) | Dynein confirm active
N#Cc1c(N)n(CCNC(=O)c2ccc(Cl)cc2)c2nc3ccccc3nc12	none
O=C(Nc1nnc(C2CC2)s1)c1cc([N+](=O)[O-])ccc1N1CCCCC1	none
COc1ccc(N2C(=O)CCC(C(=O)N3CCCCC3)C2c2ccc(OC)c(OC)c2)cc1 (stereo not drawn)	none
CC1=NOC(=O)/C1=C\c1ccc(-c2ccccc2Br)o1	Dynein transport -3.67 (no result: Ins promoter up) | Dynein confirm active

Screens deposited in PubChem by several laboratories.
